Measured values taken from publication PMC2685149 (Nuclear medicine and biology, 2009).
Where “and” joins values, the source holds several entries; their conditions need not be identical. Equal entries are not always repeated. Bridge positions count the residues as written; N and C are the ends. Square brackets hold non-standard residues; d marks the D form. Peptide text beside a SMILES is read from it. * marks the point of attachment. DOTA = O=C(O)CN1CCN(CC(=O)O)CCN(CC(=O)*)CCN(CC(=O)O)CC1; Nle = CCCC[C@H](N)C(=O)O

Key:
[1] = test system: B16/F10 melanoma cells; assay: Cellular internalization in B16/F10 cells; type: cell-based, murine; conditions: after 2 h incubation, 25°C
In short: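 B16/F10 cells were washed with binding medium and incubated at 25°C for 20, 40, 60, 90 and 120 min (n=4) with about 200,000 cpm (0.019 pmol) of HPLC-purified 111In-labelled test peptide. Cells were rinsed with ice-cold PBS/BSA. Surface-bound activity was stripped with pH 4.5 acetate buffer (0.9% NaCl, 0.2% BSA). Cells were then lysed in 1 N NaOH for 5 min, and both fractions were gamma-counted.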

[2] = test system: B16/F10 melanoma cells; assay: Cellular efflux in B16/F10 cells; type: cell-based, murine; conditions: 2 h after incubating cells in culture media
In short: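 B16/F10 cells were loaded with the HPLC-purified 111In-labelled test peptide for 2 h at 25°C, then rinsed twice with ice-cold pH 7.4 0.2% BSA/0.01 M PBS. Release of radioactivity into the culture medium was then followed. At 20, 40, 60, 90 and 120 min, cell-surface and intracellular activities were collected separately and gamma-counted.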

[3] = Biodistribution in B16/F10 pulmonary metastatic melanoma-bearing C57 mice; type: in vivo, mouse; conditions: C57, mouse, 0.037 MBq; for tissue uptake at 4 h / tissue uptake at 24 h / tissue uptake at 2 h: intravenous
In short: (§1)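 Lung metastases were induced in C57 mice by tail-vein injection of 0.2 million cultured B16/F10 cells and used 16 days later. Normal C57 mice served as comparators. Each mouse got 0.037 MBq of HPLC-purified 111In-labelled test peptide by tail vein. Groups of 5 were killed at 2, 4 and 24 h, and organs were weighed and gamma-counted. Blood was taken as 6.5% of body weight. Ratios compare metastatic-lung with normal-lung uptake.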

[4] = test system: B16/F10 pulmonary metastatic melanoma-bearing C57 mice; assay: as above; type: in vivo, mouse; conditions: 16 days post the cell injection
In short: as §1

[5] = Biodistribution in normal C57 mice; type: in vivo; conditions: C57, mouse, 0.037 MBq, total radioactivity; for dose excreted: urine, percent injected dose, normal mice, Mean±SD, n=5
[6] = Stability in mouse serum; type: in vitro ADME; conditions: 37°C, 24 h
[7] = test system: B16/F10 pulmonary melanoma metastases; conditions: mouse, in vivo
[8] = test system: flank B16/F1 murine melanoma; conditions: cited from earlier work
[9] = intestine, iv, total radioactivity
[10] = lung/blood, iv, total radioactivity
[11] = lung/kidney, iv, total radioactivity
[12] = lung/liver, iv, total radioactivity
[13] = lung/muscle, iv, total radioactivity

CCCC[C@@H]1NC(=O)[C@@H](NC(=O)[C@H](CCC(=O)O)NC(=O)CNC(=O)CN2CCN(CC(=O)O)CCN(CC(=O)O)CCN(CC(=O)O)CC2)CCCCNC(=O)C[C@@H](C(N)=O)NC(=O)[C@H](C(C)C)NC(=O)[C@@H]2CCCN2C(=O)[C@H](CCCNC(=N)N)NC(=O)CNC(=O)[C@H](Cc2c[nH]c3ccccc23)NC(=O)[C@H](CCCNC(=N)N)NC(=O)[C@@H](Cc2ccccc2)NC(=O)[C@H](Cc2c[nH]cn2)NC(=O)[C@H](CCC(=O)O)NC1=O [^111In-DOTA-GlyGlu-CycMSH, ^111In-labeled 1,4,7,10-Tetraazacyclododecane-1,4,7,10-tetraacetic acid-Gly-Glu-c[Lys-Nle-Glu-His-DPhe-Arg-Trp-Gly-Arg-Pro-Val-Asp], metal not drawn] ({DOTA}-GEK[Nle]EH[dF]RWGRPVD-NH2; lactam 3-14; C-terminus assumed)
activity internalized in the cells [1]: 79.7±10.1%
activity remained inside the cells (efflux) [2]: 90.6±5.3% and ~90%
tissue uptake dose at 2 h [3, 9]: 7.7 ± 2.05 %ID
tissue uptake dose at 4 h [3, 9]: 5.97 ± 0.48 %ID
tissue uptake dose at 24 h [3, 9]: 0.11 ± 0.03 %ID
tissue uptake at 4 h ([3]; kidneys, total radioactivity): 14.5 ± 0.21 %ID/g
tissue uptake at 24 h ([3]; kidneys, total radioactivity): 15.1 ± 0.86 %ID/g
tissue uptake at 4 h ([3]; liver, total radioactivity): 0.45 ± 0.05 %ID/g
tissue uptake at 4 h ([3]; lung): 1.83 ± 0.12 %ID/g
tissue uptake at 24 h ([3]; lung): 0.29 ± 0.06 %ID/g
tissue to tissue ratio at 2 h [3, 10]: 16.7
tissue to tissue ratio at 4 h [3, 10]: 61
tissue to tissue ratio at 24 h [3, 10]: 9.67
tissue to tissue ratio at 2 h [3, 11]: 0.12
tissue to tissue ratio at 4 h [3, 11]: 0.13
tissue to tissue ratio at 2 h [3, 12]: 4.76
tissue to tissue ratio at 4 h [3, 12]: 4.07
tissue to tissue ratio at 24 h [3, 12]: 2.23
tissue to tissue ratio at 2 h [3, 13]: 50
tissue to tissue ratio at 4 h [3, 13]: 61
tissue to tissue ratio at 24 h [3, 13]: 9.67
tissue uptake at 2 h ([3]; skin, total radioactivity): 0.26 ± 0.22 %ID/g
tissue uptake at 4 h ([3]; skin, total radioactivity): 0.36 ± 0.08 %ID/g
tissue uptake at 2 h ([3]; spleen, total radioactivity): 0.26 ± 0.07 %ID/g
uptake in metastatic melanoma-bearing lung relative to normal lung ([4]; 2 h post-injection): 25.0 times
uptake in metastatic melanoma-bearing lung relative to normal lung ([4]; 4 h post-injection): 36.6 times
uptake in metastatic melanoma-bearing lung relative to normal lung ([4]; 24 h post-injection): 9.7 times
tissue uptake dose at 2 h ([5]; intestine, iv): 7.08 ± 1.54 %ID
tissue uptake dose at 4 h ([5]; intestine, iv): 4.65 ± 0.85 %ID
tissue uptake dose at 24 h ([5]; intestine, iv): 0.11 ± 0.08 %ID
tissue uptake at 2 h ([5]; kidneys, intravenous): 14.1 ± 2.23 %ID/g
tissue uptake at 24 h ([5]; kidneys, intravenous): 13.5 ± 1.48 %ID/g
tissue uptake at 4 h ([5]; liver, intravenous): 0.38 ± 0.01 %ID/g
tissue to tissue ratio at 24 h ([5]; lung and muscle, iv): 1.5
tissue to tissue ratio at 2 h ([5]; lung/blood, iv): 8
tissue to tissue ratio at 4 h ([5]; lung/blood, iv): 2.5
tissue to tissue ratio at 24 h ([5]; lung/blood, iv): 1
tissue to tissue ratio at 2 h ([5]; lung/kidney, iv): 0.01
tissue to tissue ratio at 4 h ([5]; lung/kidney, iv): 0.01
tissue to tissue ratio at 4 h ([5]; lung/liver, iv): 0.13
tissue to tissue ratio at 24 h ([5]; lung/liver, iv): 0.25
tissue to tissue ratio at 2 h ([5]; lung/muscle, iv): 2.67
tissue to tissue ratio at 4 h ([5]; lung/muscle, iv): 1.67
tissue uptake at 4 h ([5]; skin, intravenous): 0.23 ± 0.08 %ID/g
tissue uptake at 2 h ([5]; stomach, intravenous): 0.14 ± 0.07 %ID/g
dose excreted ([5]; iv, 2 h post-injection): 84.7 ± 1.97%
dose excreted ([5]; iv, 4 h post-injection): 89 ± 0.92%
dose excreted ([5]; iv, 24 h post-injection): 96.06 ± 0.53%
stability in mouse serum [6]: stable
accumulation of activity in normal organs in whole-body SPECT/CT image [7]: extremely low
tumor uptake ([8]; 2 h post-injection, flank B16/F1 murine melanoma-bearing mouse model): 10.40±1.40 % ID/g
reduction of renal uptake by negatively-charged -Gly-Glu- linker ([8]; 4 h post-injection, without affecting the tumor uptake): 44%
